The record followed here is ChEMBL document CHEMBL1123648, “Synthesis, chemical reactivity, and antileukemic activity of 5-substituted 6,7-bis(hydroxymethyl)pyrrolo[1,2-c]thiazole biscarbamates and the corresponding sulfoxides and sulfones” (1987).

Test [1] is described as follows: Antileukemic activity against Murine P388 lymphocytic leukemia, body weight difference of the test animals compared to control group A animals at a dose of 25 mg/kg. Set-up: unit not given here. Format: functional, Mus musculus. An outline of the steps:
(§1)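 CD2F1 mice implanted intraperitoneally with ascitic fluid carrying ca. 1×10^6 P388 cells, under the NCI protocol. Dosing was intraperitoneal, starting 24 h after inoculation, then every 24 h for five doses in total. The body weight difference of treated mice is taken against untreated controls. Toxicity day survivors are the mice alive at day five out of those tested.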

A short description of test [2]: Antileukemic activity against Murine P388 lymphocytic leukemia, body weight difference of the test animals compared to control group A animals at a dose of 50 mg/kg. Set-up: unit not given here. Format: functional, Mus musculus. The gist of the method:
as §1

Test [3] is described as follows: Antileukemic activity against Murine P388 lymphocytic leukemia, body weight difference of the test animals compared to control group A animals at a dose of 100 mg/kg. Type of test: functional, Mus musculus. Set-up: unit not given here. An outline of the steps: as §1
Test [4] is described as follows: Antileukemic activity against Murine P388 lymphocytic leukemia, body weight difference of the test animals compared to control group A animals at a dose of 200 mg/kg. Type of test: functional, Mus musculus. The gist of the method: as §1
Test [5] is described as follows: Toxicity day survivors expressed as number of animals that survived to day five/ number of test animals under control group A at a dose of 400 mg/kg; 6 survived out of 6. Type of test: functional, Mus musculus.
Test [6] can be described thus: Toxicity day survivors expressed as number of animals that survived to day five/ number of test animals under control group A at a dose of 50 mg/kg; 6 survived out of 6. Format: functional, Mus musculus.
Test [7] in a line: Toxicity day survivors expressed as number of animals that survived to day five/ number of test animals under control group A at a dose of 100 mg/kg; 6 survived out of 6. Type of test: functional, Mus musculus.
Test [8] can be described thus: Toxicity day survivors expressed as number of animals that survived to day five/ number of test animals under control group A at a dose of 200 mg/kg; 6 survived out of 6. Format: functional, Mus musculus.
Test [9] can be described thus: Toxicity day survivors expressed as number of animals that survived to day five/ number of test animals under control group A at a dose of 25 mg/kg; 6 survived out of 6. Type of test: functional, Mus musculus.
Test [10] in a line: Percent increase in life span of test animals compared to untreated tumor-bearing control group A animals at a dose of 100 mg/kg. Format: functional. Conditions: Mus musculus.
The nature of test [11]: Percent increase in life span of test animals compared to untreated tumor-bearing control group A animals at a dose of 200 mg/kg. To be noted: Mus musculus. Format: functional.
Test [12] in a line: Percent increase in life span of test animals compared to untreated tumor-bearing control group A animals at a dose of 25 mg/kg. Type of test: functional. Conditions: Mus musculus.
The nature of test [13]: Percent increase in life span of test animals compared to untreated tumor-bearing control group A animals at a dose of 400 mg/kg. Format: functional. To be noted: Mus musculus.
A short description of test [14]: Percent increase in life span of test animals compared to untreated tumor-bearing control group A animals at a dose of 50 mg/kg. Format: functional. Conditions: Mus musculus.
Test [15] is described as follows: Antileukemic activity against Murine P388 lymphocytic leukemia, body weight difference of the test animals compared to control group A animals at a dose of 400 mg/kg. Format: functional, Mus musculus. The gist of the method: as §1
Test [16] can be described thus: Toxicity day survivors expressed as number of animals that survived to day five/ number of test animals under control group A at a dose of 400 mg/kg; 3 survived out of 6. Format: functional, Mus musculus.
Test [17] has as its system P388. Put plainly: Log cell population relative to cell population at the beginning of treatment compared to control group A at a dose of 100 mg/kg. Type of test: functional, Mus musculus.
Test [18] relates to P388. The experiment in a line: Log cell population relative to cell population at the beginning of treatment compared to control group A at a dose of 200 mg/kg. Type of test: functional, Mus musculus.
Test [19] relates to P388. The experiment in a line: Log cell population relative to cell population at the beginning of treatment compared to control group A at a dose of 50 mg/kg. Type of test: functional, Mus musculus.
Test [20] can be described thus: Antileukemic activity against Murine P388 lymphocytic leukemia, body weight difference of the test animals compared to control group A animals at a dose of 6.25 mg/kg. Type of test: functional, Mus musculus. An outline of the steps:
as §1

A short description of test [21]: Antileukemic activity against Murine P388 lymphocytic leukemia, body weight difference of the test animals compared to control group A animals at a dose of 12.5 mg/kg. Format: functional, Mus musculus. An outline of the steps: as §1
Test [22] in a line: Toxicity day survivors expressed as number of animals that survived to day five/ number of test animals under control group A at a dose of 50 mg/kg; 5 survived out of 6. Type of test: functional, Mus musculus.
Test [23] is described as follows: Toxicity day survivors expressed as number of animals that survived to day five/ number of test animals under control group A at a dose of 6.25 mg/kg. Format: functional, Mus musculus.
The nature of test [24]: Toxicity day survivors expressed as number of animals that survived to day five/ number of test animals under control group A at a dose of 100 mg/kg; 3 survived out of 6. Format: functional, Mus musculus.
Test [25] can be described thus: Toxicity day survivors expressed as number of animals that survived to day five/ number of test animals under control group A at a dose of 12.5 mg/kg; 6 survived out of 6. Format: functional, Mus musculus.
Test [26] can be described thus: Percent increase in life span of test animals compared to untreated tumor-bearing control group A animals at a dose of 12.5 mg/kg. Format: functional. To be noted: Mus musculus.
The nature of test [27]: Percent increase in life span of test animals compared to untreated tumor-bearing control group A animals at a dose of 6.25 mg/kg. Format: functional. To be noted: Mus musculus.
Test [28] concerns P388. Put plainly: Log cell population relative to cell population at the beginning of treatment compared to control group A at a dose of 12.5 mg/kg. Format: functional, Mus musculus.
The subject of test [29] is P388. Put plainly: Log cell population relative to cell population at the beginning of treatment compared to control group A at a dose of 25 mg/kg. Format: functional, Mus musculus.
The test system of test [30] is P388. The experiment in a line: Log cell population relative to cell population at the beginning of treatment compared to control group A at a dose of 6.25 mg/kg. Type of test: functional, Mus musculus.
Test [31] can be described thus: Antileukemic activity against Murine P388 lymphocytic leukemia, body weight difference of the test animals compared to control group C animals at a dose of 100 mg/kg. Also noted: unit not given here. Type of test: functional, Mus musculus. The gist of the method:
as §1

Test [32] in a line: Antileukemic activity against Murine P388 lymphocytic leukemia, body weight difference of the test animals compared to control group C animals at a dose of 200 mg/kg. Format: functional, Mus musculus. An outline of the steps: as §1
Test [33] is described as follows: Antileukemic activity against Murine P388 lymphocytic leukemia, body weight difference of the test animals compared to control group C animals at a dose of 25 mg/kg. Type of test: functional, Mus musculus. An outline of the steps:
as §1

Test [34] in a line: Antileukemic activity against Murine P388 lymphocytic leukemia, body weight difference of the test animals compared to control group C animals at a dose of 50 mg/kg. Format: functional, Mus musculus. Set-up: unit not given here. An outline of the steps: as §1
A short description of test [35]: Antileukemic activity against Murine P388 lymphocytic leukemia and toxicity day survivors expressed as number of animals that survived to day five/ number of test animals under control group C at a dose of 50 mg/kg; 6 survived out of 6. Type of test: functional, Mus musculus.
Test [36] in a line: Percent increase in life span of test animals compared to untreated tumor-bearing control group C animals at a dose of 100 mg/kg. Format: functional. To be noted: Mus musculus.
Test [37] relates to P388. Put plainly: Log cell population relative to cell population at the beginning of treatment compared to control group C at a dose of 100 mg/kg. Type of test: functional, Mus musculus.
Test [38] is described as follows: Percent increase in life span of test animals compared to untreated tumor-bearing control group C animals at a dose of 25 mg/kg. Format: functional. Conditions: Mus musculus.
A short description of test [39]: Percent increase in life span of test animals compared to untreated tumor-bearing control group C animals at a dose of 50 mg/kg. Format: functional. To be noted: Mus musculus.
The nature of test [40]: Toxicity day survivors expressed as number of animals that survived to day five/ number of test animals under control group C at a dose of 100 mg/kg; 6 survived out of 6. Format: functional, Mus musculus.
A short description of test [41]: Toxicity day survivors expressed as number of animals that survived to day five/ number of test animals under control group C at a dose of 200 mg/kg; 6 survived out of 6. Type of test: functional, Mus musculus.
The nature of test [42]: Toxicity day survivors expressed as number of animals that survived to day five/ number of test animals under control group C at a dose of 25 mg/kg; 6 survived out of 6. Type of test: functional, Mus musculus.
The subject of test [43] is P388. Put plainly: Log cell population relative to cell population at the beginning of treatment compared to control group C at a dose of 25 mg/kg. Format: functional, Mus musculus.
The test system of test [44] is P388. Put plainly: Log cell population relative to cell population at the beginning of treatment compared to control group C at a dose of 50 mg/kg. Type of test: functional, Mus musculus.

Structures are written as SMILES.

On to `CC(C)NC(=O)OCc1c(COC(=O)NC(C)C)c(-c2ccc(Cl)c(Cl)c2)n2c1CSC2`, for which the BWD in [1] was -1.3; in [2], -1.3; in [3], -0.9; in [4] it was -1.7; in [15], -1.3. The TDS in [5], in [6], in test [7], in [8] and in test [9] was 6 each time. Further, the ILS at 100 mg/kg in [10] is -13%. In addition, the ILS at 200 mg/kg in test [11] was -12%. In test [12], the ILS at 25 mg/kg was -9%. Also, the ILS at 400 mg/kg in test [13] is -11%. Moreover, the ILS at 50 mg/kg in test [14] is -12%.

Take `Cc1c(COC(=O)NC(C)C)c(COC(=O)NC(C)C)c2n1C[S+]([O-])C2` (stereo not given): the BWD in test [2] is -0.6; in test [3] it was -0.1; in test [4], -2.6; in [15] it was -4.5. The TDS is 3 in [16], 6 in test [6], 6 in test [7] and 6 in test [8]. In test [10], the ILS at 100 mg/kg stood at 32%. The ILS at 200 mg/kg in test [11] came out at 76%. The ILS at 50 mg/kg in test [14] was determined as 26%. The results for the KE in the test with P388 [17], in the test on P388 [18] and in the test with P388 [19] were -0.08, 3.94 and -0.69, respectively.

`Cc1c(COC(=O)NC(C)C)c(COC(=O)NC(C)C)c2n1CSC2`: the BWD in test [1] is 1.9; in test [2], -3.5; in test [20] it was -1.3; in test [3], -4.9; in test [21], -1.9. The TDS was 5 in test [22]; 6 in test [23]; 3 in [24]; 6 in test [25]; 0 in test [8]; 6 in test [9]. Also, the ILS at 12.5 mg/kg in [26] came to 42%. Further, the ILS at 25 mg/kg in test [12] was 73%. Further, in test [27], the ILS at 6.25 mg/kg turned out to be 54%. The KE is 0.4 with P388 [28], 2.61 with P388 [29] and 1.27 in the test with P388 [30].

For `CNC(=O)OCc1c(COC(=O)NC)c2n(c1C)CS(=O)(=O)C2`, the BWD in [31] was -2.5; in [32] it was -2.1; in test [33], 0.3; in test [34], 0.6. Besides, the TDS in test [35], in [40], in [41] and in [42] was 6 throughout. The ILS at 100 mg/kg in test [36] came to 104%. Further, the KE in the test on P388 [37] is 0.33; in the test on P388 [43], -0.05; with P388 [44], 0.03. Further, in [38], the ILS at 25 mg/kg amounted to 22%. Further, the ILS at 50 mg/kg in test [39] stood at 40%.
